Screening results: PubChem BioAssay, several laboratories
Neddyl block: inhibitors of human cullin neddylation; TR-FRET cullin neddylation, biochemical; AID 651699; hit rate 0.58% among 360,000; P61081+Q13564; inhibition, % at 25 µM; in the data active = inhibition above about 36%
HIF act: HIF pathway transcriptional activation; U2OS HRE-luciferase reporter, luminescence; normalized: DMSO 0%, desferrioxamine 100%; activation, % at 7.5 µM (by protocol); hit rate 0.32% among 300,000;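 active = mean activation of at least 10% of the iron chelator positive control signal, with at least half of replicates also reaching 10%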
proCasp3 act: activates human procaspase-3 | recombinant procaspase-3 D3A, Ac-DEVD-pNA absorbance 405 nm | activation, % at 8.5 µM | hit rate 0.11% among 330,000;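 active = activation above the mean of all tested compounds plus 3 SD, cut at about 21% in these data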;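 note: 0% = DMSO alone and 100% = DMSO wells spiked with extra 5 µM PC-3 D3A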
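Assay system: Autoprocessing-dead procaspase-3 D3A mutant enzyme; also added: Ac-DEVD-pNA; doses: one concentration, 8.5 µM nominal, 0.8% DMSO; times: 1 h compound preincubation, 2 h substrate hydrolysis at 25 °C; technique: 405 nm absorbance of p-nitroaniline, reads at 0 and 120 min; measure: % activation between DMSO and enzyme-spiked controls; repeats: single replicate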
FXN GAA850 act: frataxin GAA850 promoter activation. HEK293 lucGAA850 FXN promoter luciferase reporter, 24 h; percent of 10 µM SAHA response. activation, % at 6 µM. hit rate 0.56% among 360,000;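 active = activation above the average of all compounds screened plus 3 SD, cutoff fixed separately per campaign, cut at about 7.5% in these data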;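 note: 0% = DMSO wells and 100% = 10 µM SAHA wells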
Calb FLC: C. albicans growth modulation with fluconazole. C. albicans CaCi-2 + fluconazole, Alamar Blue growth, 48 h. growth inhibition, % (concentration not given with the values). hit rate 0.57% among 300,000. AID 1979;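 active = growth inhibition above about 58% in most replicates, limit read from the data, passing the limit was not always enough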;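 note: all wells also contain fluconazole at 8 µg/ml as a sub-toxic cotreatment; 0% = median of DMSO wells and 100% = median of geldanamycin control wells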
proCasp7 act: counter-screen for procaspase-3 activators: activators of human procaspase-7. hit rate 0.093% among 330,000. activation, % at 8.5 µM. P55210. AID 463210. recombinant procaspase-7, Ac-DEVD-pNA absorbance 405 nm; D23A/D198A/D206A triple mutant, cannot self-cleave; scale: DMSO 0, 5 µM enzyme 100;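 active = percent activation above the screen-wide mean plus 3 SD, cut at about 25% in these data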
Target sequence (P55210 whole entry D23A/D198A/D206A): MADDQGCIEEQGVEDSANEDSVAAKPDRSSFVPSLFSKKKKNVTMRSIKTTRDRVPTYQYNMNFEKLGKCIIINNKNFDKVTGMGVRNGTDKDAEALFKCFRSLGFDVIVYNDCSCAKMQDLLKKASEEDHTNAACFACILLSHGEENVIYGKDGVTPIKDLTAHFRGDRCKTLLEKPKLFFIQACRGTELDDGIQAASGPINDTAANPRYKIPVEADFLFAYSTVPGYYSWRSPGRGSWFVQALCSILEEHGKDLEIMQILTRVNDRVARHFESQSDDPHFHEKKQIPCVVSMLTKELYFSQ
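System: Uncleavable procaspase-7 mutant enzyme; Amount: 2 µM procaspase-7 mutant as dispensed; Schedule: 1 h compound preincubation, 2 h substrate cleavage, 25 °C; Measured by: 405 nm absorbance of p-nitroaniline; Evaluation: percent activation from buffer-corrected 0–120 min absorbance change; Control set: low DMSO alone, high DMSO plus 5 µM PC-7.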
GAA30 FXN cntr: counter-screen for GAA850 frataxin promoter activators: GAA30 promoter activation; hit rate 66% among 1,900; shares compounds with FXN GAA850 act; activation, % at 6 µM; HEK293 lucGAA30 FXN promoter luciferase, 24 h; DMSO = 0%, 5 µM ipriflavone = 100%; AID 588350;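 active = mean activation above the mean of solvent-only control wells plus 3 SD, cut at about 22% in these data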;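 note: counterscreen of GAA850 promoter hits where activity marks nonselective or luminescence artifacts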
FXN GAA850 conf: confirmation of GAA850 frataxin (FXN) promoter activators. shares compounds with FXN GAA850 act. HEK293 lucGAA850 FXN promoter luciferase reporter, 24 h; 100% = activation by SAHA. activation, % at 6 µM. hit rate 86% among 1,900. AID 588351;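 active = mean activation above a set limit taken from the primary screen, cut at about 8% in these data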;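 note: 0% = DMSO wells and 100% = 10 µM SAHA wells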
Starred values were filed as active, the others as inactive; x = not tested or not shown. The list is not random: actives were taken first. Their share in the collection is about 1.9%.

SMILES | Neddyl block | HIF act | proCasp3 act | FXN GAA850 act | Calb FLC | proCasp7 act | GAA30 FXN cntr | FXN GAA850 conf
CC[C@@]1(C(=O)OC)N[C@H](CN(C)C(=O)Nc2ccc(Cl)cc2)[C@@H]2C(=O)N(Cc3ccccc3)C(=O)[C@@H]21 | -7 | x | 3 | 17* | x | 5 | 22 | 11*
O=C(O)c1ccc(N/N=C/c2ccc(-c3cccc(Cl)c3)o2)cc1 | x | 2 | -18 | 11* | -9 | -51 | 112* | 42*
Cc1cc(C)cc(-n2c(SCC(=O)NCc3ccc4c(c3)OCO4)nc3ccccc3c2=O)c1 | -61 | 0 | 0 | 8.6* | -9 | -3 | 18 | 7
CC1CCCN(C(=O)c2nn(C)c3c2CSc2ccccc2-3)C1 (stereo not drawn) | -2 | 1 | -11 | 9.6* | -6 | -16 | 30* | 12*
CN(C)C(=O)c1ccc2c3c(cccc13)CC2 | -3 | 0 | 5 | 2 | 1 | 8 | x | x
CCN(CC)C(=O)C1=C(C)N(Cc2ccc(OC)cc2)C(=O)C(CC(=O)NCCc2ccccn2)C1 (stereo not drawn) | 1 | x | x | 3 | x | x | x | x
CN(C(=O)c1ccnn1C)C1CCCN(Cc2ccccc2F)C1 (stereo not drawn) | -12 | 0 | x | 0 | -4 | x | x | x
COc1ccc(C=C2CS(=O)(=O)CC(=Cc3ccc(OC)cc3)C2=O)cc1 | 6 | x | x | -14 | x | x | x | x
O=c1sc(N2CCN(c3ccccc3F)CC2)nc2ccsc12 | -51 | 5 | -1 | 7.9* | 0 | 2 | 106* | 40*
O=C(CN1C(=O)c2ccccc2C1=O)NC(Cc1ccccc1)C(=O)O (stereo not drawn) | -6 | x | x | 2 | x | x | x | x
CCOC(=O)C1(C)CCCN(C(=O)c2ccc3ccccc3c2)C1 (stereo not drawn) | -10 | x | x | -1 | x | x | x | x
COc1ccc2oc(=O)c(-c3csc(Nc4ccc(O)cc4)n3)cc2c1 | -13 | 1 | -5 | 19* | -6 | -24 | 79* | 24*
CC(C)(C)n1nnnc1C(c1ccc(C(F)(F)F)cc1)N(Cc1ccc(F)cc1)Cc1ccco1 (stereo not drawn) | -5 | -1 | 2 | 8.7* | 4 | -6 | 16 | 14*
CCCSc1nnc(-c2ccccc2N)c(=O)[nH]1 | -25 | 3 | -15 | 11* | 8 | -24 | 90* | 28*
O=C(C[C@H]1C/C=C\CC[C@@H](Cc2ccc(F)cc2)C(=O)OC[C@H]2CCCN2C1=O)N[C@@H](CO)Cc1ccccc1 | -16 | x | -8 | -1 | x | -1 | x | x
CC[C@@]12C(=O)N(c3cccc(Cl)c3)C(=O)N1[C@H](c1ccc(Br)cc1)[C@@H]1C(=O)N(C(C)(C)C)C(=O)[C@@H]12 | -29 | 1 | 4 | 14* | 5 | -7 | 35* | 17*
CC(C)C[C@@]12C(=O)N(c3cccc(F)c3)C(=O)N1[C@H](c1ccc(Br)cc1)[C@@H]1C(=O)N(C(C)(C)C)C(=O)[C@@H]12 | -18 | 0 | 1 | 17* | 15 | -6 | 29* | 18*
O=C(/C=C/c1ccccc1)c1c[nH]c2ccccc12 | -6 | 1 | 5 | 12* | -16 | 11 | 142* | 52*
COc1ccc(N2CCN(CCCn3ccc(NC(=O)OCc4ccccc4)nc3=O)CC2)cc1 | 12 | x | x | 1 | x | x | x | x
COc1ccc2[nH]c3c(c2c1)CCN1C(=O)C(CC(=O)NCCN2CCOCC2)C[C@H](C(=O)N2CCOCC2)[C@@]31C (stereo partly drawn) | -3 | x | -2 | 0 | x | 6 | x | x
O=C(Nc1cccc(OC(F)(F)F)c1)[C@@H]1O[C@H](CO)[C@H](O)[C@H](O)[C@H]1O | 1 | x | x | -1 | x | x | x | x
CC(=O)Nc1ccc(C(C)=NNC(=O)C2CCCC2)cc1 | -6 | x | x | 2 | x | x | x | x
CC1CCN(S(=O)(=O)c2ccc3c(ccn3CCC(=O)N3CCCCC3)c2)CC1 | -4 | 0 | 8 | 1 | 7 | 0 | x | x
CCOC(=O)c1sc(-c2ccc(F)cc2)cc1N | -2 | 2 | 7 | 7 | -32 | -11 | x | x
